Experimental data published in ChEMBL document CHEMBL1141343, “Scalarane sesterterpenes from a marine sponge of the genus Spongia and their FXR antagonistic activity” (J Nat Prod, 2007).
The source made the active and inactive calls. No cut-off for these calls is given here.

Columns and labels:
[1] = Cytotoxicity against monkey CV1 cells after 24 hrs by MTT assay; assay type: cell-based; details: Chlorocebus aethiops, CV-1, 24 h
In short: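 CV-1 monkey kidney cells plated in DMEM with 10% FBS at 37 °C, 5% CO2, grown 24 h, then exposed to compounds at a range of concentrations for 24 h. MTT at 1 mg/mL added for 1 h at 37 °C. Formazan dissolved in DMSO and absorbance read at 450 nm. Each experiment repeated more than three times.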

Bile acid receptor = target: T1, Bile acid receptor (Homo sapiens, UniProt Q96RI1); test: Antagonist activity at human FXR expressed in monkey CV1 cells after 24 hrs by ecdysone receptor response element-driven luciferase reporter assay; assay type: functional, cell-based, CV-1
T1 sequence (Q96RI1 whole entry): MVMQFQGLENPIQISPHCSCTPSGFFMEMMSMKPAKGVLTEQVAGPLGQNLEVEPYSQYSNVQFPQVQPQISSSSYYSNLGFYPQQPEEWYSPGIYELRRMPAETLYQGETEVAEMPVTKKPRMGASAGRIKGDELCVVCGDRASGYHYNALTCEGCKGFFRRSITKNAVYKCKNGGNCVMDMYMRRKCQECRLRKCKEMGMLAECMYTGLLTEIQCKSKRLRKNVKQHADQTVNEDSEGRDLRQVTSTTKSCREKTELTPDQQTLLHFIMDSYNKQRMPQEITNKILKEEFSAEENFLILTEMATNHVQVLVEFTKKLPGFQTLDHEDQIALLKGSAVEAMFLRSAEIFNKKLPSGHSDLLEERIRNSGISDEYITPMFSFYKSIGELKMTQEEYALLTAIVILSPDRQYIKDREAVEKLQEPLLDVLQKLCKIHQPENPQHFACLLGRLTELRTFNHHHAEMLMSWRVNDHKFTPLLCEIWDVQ
In short: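 Full-length human FXR, EcRE-driven luciferase reporter and β-galactosidase plasmid cotransfected into CV-1 cells, seeded 24 h beforehand in DMEM with 10% lipid-depleted FBS at 37 °C, 5% CO2. After a further 24 h, cells were exposed to compound or DMSO vehicle with 50 µM CDCA. Harvest was at 24 h, with luciferase normalized to β-galactosidase. Triplicate wells, three repeats.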

[2] = target: T2, Bile acid receptor (Homo sapiens) (UniProt Q96RI1); test: Inhibition of CDCA-mediated interaction between FXR ligand binding domain and SRC1 at 25 uM by SPR spectroscopy
T2 sequence (whole entry): T1 sequence (Q96RI1 whole entry)
In short: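 Human FXR LBD (4 µM) preincubated 1 h with compound plus 50 µM CDCA, then injected for 120 s over an immobilized SRC-1 coactivator peptide surface, followed by a 120 s buffer wash. Biacore SPR, 25 °C.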

## CO[C@@H]1OC(=O)C2=CC[C@H]3[C@]4(C)CC[C@H]5C(C)(C)CCC[C@]5(C)[C@H]4C[C@@H](O)[C@]3(C)[C@H]21
[1]
  IC50: 48 µM
Bile acid receptor
  IC50: 24 µM
[2]
  Activity: Active

## C[C@]1(CO)CCC[C@]2(C)[C@H]3C[C@@H](O)[C@]4(C)[C@H]5COC(=O)C5=CC[C@H]4[C@]3(C)CC[C@@H]12
[1]
  IC50: > 100 µM
Bile acid receptor
  IC50: > 100 µM

## C[C@@]1(CO)CCC[C@]2(C)[C@H]3C[C@@H](O)[C@]4(C)[C@H]5COC(=O)C5=CC[C@H]4[C@]3(C)CC[C@@H]12
[1]
  IC50: 49.4 µM
Bile acid receptor
  IC50: 2.4 µM

## CC1(C)CCC[C@]2(C)[C@H]3C[C@@H](O)[C@]4(C)[C@@H]5C(=CC[C@H]4[C@]3(C)CC[C@@H]12)C(=O)O[C@H]5O
[1]
  IC50: 77.2 µM
Bile acid receptor
  IC50: 75 µM
[2]
  Activity: Active

## CC1(C)CCC[C@]2(C)[C@H]3C[C@@H](O)[C@]4(C)[C@H]5COC(=O)C5=CC[C@H]4[C@]3(C)CC[C@@H]12
[1]
  IC50: 41.4 µM
Bile acid receptor
  IC50: 31.6 µM
[2]
  Activity: Active

## CC(=O)O[C@@H]1C[C@@H]2[C@@]3(C)CCCC(C)(C)[C@@H]3CC[C@@]2(C)[C@@H]2CC=C3C(=O)O[C@@H](O)[C@@H]3[C@@]12C
[1]
  IC50: 75.1 µM
Bile acid receptor
  IC50: 60.4 µM
[2]
  Activity: Active
